Most compounds without a hit are left out; they make up all but 2.9% or so of the library.
TRPC4 block: TRPC4 (mouse) channel inhibition; AID 2247; B-score at 10 µM; HEK293 TRPC4beta/mu-opioid, DAMGO-evoked Fluo4 calcium flux; hits give low values; 0.39% of 300,000 active;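 active = B-score over 3 SD under the library average, no early fluorescence shift, positive overall ratio signal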
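Test system – stable TRPC4beta/mu-opioid receptor HEK293 cells · Probe or stimulus – DAMGO, a submaximal dose followed by a maximal one · Dosing – one concentration per compound · Signal – Fluo4 calcium fluorescence by kinetic imaging, 5 s 1 Hz baseline · Evaluation – per-well B score of integrated baseline-normalized Fluo4 ratio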
TRPC6 inh: inhibitors of mouse TRPC6 channel | Q61143 | HEK293-TRPC6, membrane potential dye, ACh-evoked depolarization; hits give low values | B-score at 10 µM | 1.1% of 310,000 active;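 active = B-score under library mean minus 3 SD, initial fluorescence not abnormally high, positive integrated signal ratio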;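 note: B-score derived from integrated fluorescence ratio over the kinetic read; more negative B-score means stronger inhibition of depolarization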
Target sequence (Q61143 whole entry, looked up): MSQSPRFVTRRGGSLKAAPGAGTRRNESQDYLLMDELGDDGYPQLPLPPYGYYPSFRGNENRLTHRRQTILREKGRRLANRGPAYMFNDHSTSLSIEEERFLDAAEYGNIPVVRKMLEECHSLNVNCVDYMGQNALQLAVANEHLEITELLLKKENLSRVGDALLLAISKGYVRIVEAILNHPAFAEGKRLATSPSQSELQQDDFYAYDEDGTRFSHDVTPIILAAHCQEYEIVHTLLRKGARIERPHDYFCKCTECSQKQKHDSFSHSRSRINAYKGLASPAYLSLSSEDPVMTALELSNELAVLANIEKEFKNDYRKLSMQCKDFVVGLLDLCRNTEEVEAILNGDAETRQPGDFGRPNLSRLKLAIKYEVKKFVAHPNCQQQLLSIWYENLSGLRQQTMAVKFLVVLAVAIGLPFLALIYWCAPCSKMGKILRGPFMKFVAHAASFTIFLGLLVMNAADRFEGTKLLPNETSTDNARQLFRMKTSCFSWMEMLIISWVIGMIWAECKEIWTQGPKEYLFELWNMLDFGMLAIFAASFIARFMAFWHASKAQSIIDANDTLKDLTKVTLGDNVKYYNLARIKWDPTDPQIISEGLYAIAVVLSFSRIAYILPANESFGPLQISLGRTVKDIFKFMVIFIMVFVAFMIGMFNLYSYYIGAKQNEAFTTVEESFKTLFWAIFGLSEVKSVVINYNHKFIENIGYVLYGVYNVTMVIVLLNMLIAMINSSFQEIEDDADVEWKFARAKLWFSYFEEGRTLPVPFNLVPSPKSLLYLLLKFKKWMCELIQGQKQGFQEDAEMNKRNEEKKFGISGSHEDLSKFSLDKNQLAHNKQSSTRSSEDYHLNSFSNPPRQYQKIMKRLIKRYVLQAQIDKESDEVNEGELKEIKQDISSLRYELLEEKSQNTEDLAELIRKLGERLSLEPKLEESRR
TRPC6 act: activators of mouse TRPC6 channel; 0.13% of 310,000 active; AID 2550; HEK293-TRPC6 membrane potential dye fluorescence; hits give high values; B-score at 10 µM; Q61143;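 active = B-score of the integrated fluorescence ratio above library mean plus 3 SD, and starting fluorescence ratio within library mean plus 5 SD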;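 note: higher score means more depolarization so channel activation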
TRPC4 potent: TRPC4 (mouse) allosteric potentiation | HEK293 TRPC4beta/mu-opioid, DAMGO EC20, Fluo-4 Ca2+ flux; hits give high values | B-score at 10 µM | 0.42% of 310,000 active | AID 2227;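 active = B-score of calcium response area above 5 SD of library B-scores, with initial fluorescence ratio within 5 SD of library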;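 note: B-score of integrated fluorescence ratio over time as area under calcium response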
Kir21 block: inhibitors of mouse Kir2.1 inward-rectifier potassium channel; 0.85% of 310,000 active; P35561; AID 1672; B-score at 10 µM; HEK293-Kir2.1, FluxOR thallium flux fluorescence; hits give low values;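 active = fluorescence ratio B-score at or below minus 3 SD of library scores, with starting-brightness B-score within 2 SD, cut at about -4.2 in these data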;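 note: channel flux triggered by added potassium and thallium sulfate stimulus; B-score of peak minus minimum fluorescence over baseline after thallium stimulus; more negative B-score means stronger Kir2.1 block with less thallium influx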
TRPC4 act: TRPC4 (mouse) channel activation. HEK293 TRPC4beta/mu-opioid, Fluo4 calcium fluorescence; hits give high values. Q9QUQ5. B-score at 10 µM. 0.49% of 310,000 active;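 active = B-score above 5 SD of library B-scores, and initial fluorescence ratio not above library mean plus 5 SD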;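 note: positive B-score marks a calcium rise read as TRPC4 activation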
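Assay system: HEK293 cells stably co-expressing mouse TRPC4beta and mu-opioid receptor / Timing: Fluo4 dye loading 45 min at room temperature, 110 s recording / Signal: Fluo4 calcium-sensitive dye fluorescence, kinetic, 1 Hz baseline / Read-out: integrated baseline-normalised fluorescence ratio, converted to per-well B score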
TRPC4 sel inh 2: second check of whether TRPC6 inhibitors also affect mouse TRPC4; shares compounds with TRPC6 inh; HEK293 TRPC4/MOR, membrane potential dye fluorescence; channel activated by saturating DAMGO dose; inhibition, % at 10 µM; 42% of 920 active; AID 2776;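 active = compounds whose fluorescence signal differed from control wells by over 3 SD, either direction, in both duplicate plates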
TRPC4 spec: tests whether TRPC6 inhibitors also affect mouse TRPC4. HEK293 TRPC4/mu-opioid, membrane potential fluorescence. shares compounds with TRPC6 inh. 61% of 920 active. activity change, negative = inhibition, % at 10 µM;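 active = rise or fall in signal beyond 3 SD of buffer-only wells in both replicate plates, either sign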;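 note: integrated kinetic ratio of fluorescence range over baseline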
HEK293 MPD ctr 2-1: second counter-screen for TRPC6 inhibitors: parental HEK293 cells. AID 2779. shares compounds with TRPC6 inh. parental HEK293 membrane potential dye fluorescence; maximal acetylcholine challenge after compound addition. 31% of 920 active. signal change vs control, % at 10 µM;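 active = membrane potential signal moving either way by over 3 SD of the maximum-effect control, in both duplicate plates, meaning non-specific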
HEK293 MPD ctr-1: parental HEK293 nonspecific activity of TRPC6 inhibitors | shares compounds with TRPC6 inh | parental HEK293 membrane potential dye fluorescence | membrane potential signal change, % at 10 µM | 60% of 920 active;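 active = membrane potential signal shifting up or down by more than 3 SD of buffer-only wells, on both duplicate plates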
HEK293 MPD ctr-2: parental HEK293 nonspecific activity of TRPC6 modulators | shares compounds with TRPC6 inh | membrane potential dye fluorescence | membrane potential signal change, % at 10 µM | 51% of 2,400 active | AID 488924;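 active = membrane potential signal moves up or down beyond 5 SD from buffer-only wells, on both duplicate plates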
HEK293 MPD ctr 2-2: parental HEK293 nonspecific activity of TRPC6 modulators, second screen; shares compounds with TRPC6 inh; membrane potential dye fluorescence; after compound, maximal acetylcholine stimulation; inhibition, % at 10 µM; 14% of 2,400 active; AID 488926;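 active = membrane potential signal drops by more than 5 SD from the mean control signal, in both duplicate plates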;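 note: plate controls were acetylcholine ECmax control wells for no effect and buffer only wells for full effect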
TRPC4/MOR mod: mouse TRPC4 off-target activity of TRPC6 modulators; shares compounds with TRPC6 inh; HEK293 TRPC4/mu-opioid, membrane potential fluorescence; percent change from control (negative = decrease, positive = increase), % at 10 µM; 69% of 2,400 active; AID 488927;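 active = membrane potential signal moved up or down beyond 5 SD of buffer control wells, in both duplicate plates, actives on both sides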;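 note: plate controls were assay buffer wells for no effect and DAMGO maximal-effect wells for full effect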
TRPC4 ctr inh 2: second selectivity test of TRPC6 modulators against mouse TRPC4. shares compounds with TRPC6 inh. HEK293 TRPC4/mu-opioid, membrane potential dye fluorescence; stimulated with maximal-effect DAMGO. inhibition, % at 10 µM. 55% of 2,400 active. AID 488928;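 active = drop in membrane potential signal beyond 5 SD of the control wells in both duplicate plates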;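 note: TRPC4 counter screen for TRPC6 hits run under conditions tuned for TRPC6 not TRPC4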
TRPC6 block conf: mouse TRPC6 inhibitor confirmation; shares compounds with TRPC6 inh; HEK293-TRPC6, membrane potential dye, ACh-evoked depolarization; inhibition, % at 10 µM; 43% of 3,300 active; AID 488960;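 active = fluorescence ratio falls more than 5 SD below the full-stimulation control mean, in both duplicate runs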;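 note: integrated fluorescence ratio of peak minus minimum over baseline after agonist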
TRPC6 act confirm: confirmation of mouse TRPC6 activators. shares compounds with TRPC6 inh. activation, % at 10 µM. 11% of 2,800 active. HEK293-TRPC6 membrane potential dye fluorescence, FDSS. AID 488961;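 active = ratio signal rise beyond 5 SD above unstimulated control wells' mean, seen in both duplicate runs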;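 note: plate controls were buffer EC0 wells for no effect and acetylcholine ECmax response for full effect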
Numbers without * were called inactive; i = inactive; · = no result given.

SMILES	TRPC4 block	TRPC6 inh	TRPC6 act	TRPC4 potent	Kir21 block	TRPC4 act	HEK293 MPD ctr-2	HEK293 MPD ctr 2-2	TRPC4/MOR mod	TRPC4 ctr inh 2	TRPC6 block conf	TRPC6 act confirm	others
COc1cc(CNc2ccc(O)cc2)cc(Br)c1OCc1ccccc1	i	i	i	i	-0.52	i	·	·	·	·	·	·
O=C(NCCCN1CCOCC1)C(=O)N/N=C/c1ccc2c(c1)OCO2	i	-8.3*	i	i	0.56	i	·	·	·	·	i	i	TRPC4 sel inh 2=i;TRPC4 spec=i;HEK293 MPD ctr 2-1=i;HEK293 MPD ctr-1=i
CC1CCN(CCCNc2cc(NCCO)c([N+](=O)[O-])c3nonc23)CC1	i	-7.2*	i	i	0.02	i	·	·	·	·	57%*	i	TRPC4 sel inh 2=i;TRPC4 spec=-29%*;HEK293 MPD ctr 2-1=36%*;HEK293 MPD ctr-1=-454%*
CN1CCS/C1=C/C=C1/SC(=S)N(Cc2ccccc2)C1=O	i	i	19*	i	-2.2	i	278%*	i	49%*	i	i	112%*
Cc1nn2c(NCc3ccccn3)cc(C(C)C)nc2c1-c1ccccc1	i	i	i	i	0.63	i	·	·	·	·	·	·
C#CCn1cc(Cl)cc(C(=O)Nc2ccccc2)c1=O	i	-7.1*	i	i	-1.3	i	·	·	·	·	i	i	TRPC4 sel inh 2=i;TRPC4 spec=i;HEK293 MPD ctr 2-1=i;HEK293 MPD ctr-1=i
O=C(C[n+]1ccccc1)N1c2ccccc2Sc2ccccc21	i	-7.9*	i	i	0.27	i	i	82%*	i	i	82%*	i
COc1cc2c(ccc3cc(OC)c(OC)c(O)c32)cc1O	i	i	i	i	-1.6	i	·	·	·	·	·	·
COc1ccccc1/C=C/C1=NC(=C\C=C/c2ccccc2)/C(=O)O1	i	i	i	i	-3.2	i	·	·	·	·	·	·
CCCC(O)(CCN1CCOCC1)c1ccc(Br)cc1 (stereo unspecified)	-6*	-7.5*	i	i	1.8	i	·	·	·	·	i	i	TRPC4 sel inh 2=76%*;TRPC4 spec=4.2%*;HEK293 MPD ctr 2-1=i;HEK293 MPD ctr-1=3.6%*
CCC[N+](CC#Cc1ccccc1)(CCC)CC(=O)c1ccc(Cl)cc1	i	-5.7*	i	i	-3.8	i	332%*	i	77%*	52%*	68%*	·
CC(C)(c1ccccc1)c1ccc(OCC2CO2)cc1 (stereo unspecified)	i	i	i	i	0.86	i	·	·	·	·	·	·
O=[N+]([O-])/C(C(Cl)=C(Cl)Cl)=C(/Sc1ccccc1)N1CCCCC1	i	i	i	i	-0.43	i	·	·	·	·	·	·
CN(C)/C=C/C(=O)c1ccc(OCCN(C)c2ccccn2)cc1	i	-6.7*	i	i	0.3	i	·	·	·	·	i	i	TRPC4 sel inh 2=46%*;TRPC4 spec=37%*;HEK293 MPD ctr 2-1=i;HEK293 MPD ctr-1=i
Cc1ccc(N(C(=O)c2ccco2)C2C=CS(=O)(=O)C2)cc1 (stereo unspecified)	i	i	i	i	1.2	i	·	·	·	·	·	·
CCOC(=O)Nc1ccc2c(c1)OCO2	i	-5.6*	i	i	-2.1	i	i	i	i	i	i	i
COC(=O)c1cccc(NC(=O)CC2NCCNC2=O)c1 (stereo unspecified)	i	i	i	i	0.44	i	·	·	·	·	·	·
CN1Cc2c(N3CCOCC3)nc3sc(C#N)c(N)c3c2CC1(C)C	i	i	i	i	0.25	i	·	·	·	·	·	·
CCN1CCN(c2nc(-c3cccnc3)nc3ccccc23)CC1	i	-8.2*	i	i	0.05	i	-356%*	i	-58%*	62%*	58%*	i
CC(=O)NC1(NC(C)=O)CCN(C)CC1	i	i	i	i	1.1	i	·	·	·	·	·	·
CCOc1ccc(NC(=O)C2C(C(=O)O)C3(Cl)C(Cl)=C(Cl)C2(Cl)C3(Cl)Cl)cc1 (stereo unspecified)	i	i	13*	i	-0.62	i	250%*	i	33%*	i	i	106%*
CCN(CC)C(=O)Cn1cc(C(=O)C(=O)N2CCN(Cc3ccc4c(c3)OCO4)CC2)c2ccccc21	i	i	i	i	-0.89	i	·	·	·	·	·	·
Cc1ccc(-c2nn3c(C)nnc3s2)cc1NC(=O)c1cccnc1	i	-9.7*	i	i	-1.6	i	-244%*	i	-43%*	40%*	i	i
Cc1cc(C)nc(/N=C(\N)N(Cc2ccccc2)Cc2ccccc2)n1	-7*	-7.5*	i	i	-1.6	i	·	·	·	·	i	i	TRPC4 sel inh 2=40%*;TRPC4 spec=37%*;HEK293 MPD ctr 2-1=i;HEK293 MPD ctr-1=3.8%*
CN(C)CCCNc1nc(-c2ccccc2)nc2ccccc12	i	-7.7*	i	i	0.24	i	·	·	·	·	65%*	i	TRPC4 sel inh 2=40%*;TRPC4 spec=-27%*;HEK293 MPD ctr 2-1=i;HEK293 MPD ctr-1=-347%*

Screening data (PubChem BioAssay)
